High-throughput results from PubChem BioAssay.
In the library only some 2.4% were active in any assay of this set; here they are far more common.
Scp1 inh: inhibitors of human Scp-1 phosphatase | Q9GZU7 | Recombinant Scp1, phosphopeptide, malachite green phosphate absorbance | inhibition, % at 20 µM | 340,000 tested, 0.88% active | AID 493091;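 active = inhibition above about 50% at 20 µM, limit read from the data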
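Test system: SCP-1 catalytic domain; Buffer or medium: Acidic Tris acetate buffer with magnesium and detergent; Also added: Phosphorylated 17-residue peptide substrate; Compound: single 20 µM dose, 1% DMSO; Schedule: enzyme reaction 45 min at room temperature, colour 5 min, stabilisation 30 min; Signal: Phosphate-binding colour reagent, absorbance read at 630 nm.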
NadD inh: NadD (S. aureus) enzyme inhibition; purified NadD enzyme, colorimetric absorbance read-out; AID 602399; 360,000 tested, 0.78% active; inhibition, % at 20 µM; in the data active = inhibition above about 26%
STEP block: STEP (human) phosphatase inhibition | P54829 | recombinant STEP, OMFP fluorogenic substrate, fluorescence | inhibition, % at 20 µM | 360,000 tested, 0.25% active;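 active = inhibition at 20 µM, scaled per plate between control wells, above about 37%, limit read from the data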
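Measure: Control-normalized % inhibition with plate pattern correction | Test system: STEP phosphatase, cell-free reaction | Medium: pH 6.0 Bis-Tris with DTT and Tween 20 | Technique: Fluorescence, 480/540 nm | Times: Reaction 20 min, ambient temperature | Doses: Single compound dose of 20 µM, 1% DMSO final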
LMPTP inh: LMPTP (human) inhibition; P24666; recombinant LMPTP-A, OMFP fluorogenic substrate, fluorescence intensity; inhibition, % at 20 µM; 360,000 tested, 0.22% active; AID 651560;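 active = compounds that cut the enzyme signal by at least half of the control window in the single-dose screen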
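Material: LMPTP-A; amount: 0.625 nM enzyme; doses: single 20 µM dose; times: reaction 50 min, room temperature, dark; technique: fluorescence intensity of OMFP turnover product; benchmarks: no-enzyme and uninhibited controls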
DNMT1 inh: blocks human DNA methyltransferase DNMT1; P26358; DNMT1 molecular beacon, Hinp1I cleavage, fluorescence; inhibition (reported as % activation of signal), % at 10 µM; 360,000 tested, 0.83% active; AID 588458; in the data active = inhibition above about 50%
SUMO1-SIM PPI: SUMO1-SIM interaction modulation | P63165 | SUMO1 binding to a labelled peptide, TR-FRET, 1 h | inhibition, % at 20 µM | 360,000 tested, 0.33% active; in the data active = inhibition above about 37%
Scp1 confirm: Scp-1 (human) inhibition, single-dose confirmed | shares compounds with Scp1 inh | recombinant SCP-1 catalytic domain, phosphate release, malachite green absorbance | inhibition, % at 20 µM | 2,500 tested, 61% active
MG interference: counter-screen for Scp-1 inhibitors: colorimetric interference | shares compounds with Scp1 inh | Colorimetric interference counterscreen, malachite green absorbance 630 nm | apparent inhibition (interference), % at 20 µM | 2,500 tested, under 10 active | AID 540313;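 note: compounds added after enzyme reaction finished so only phosphate colour detection is probed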
Scp1 DSF: validation of human Scp-1 inhibitors by thermal shift binding; shares compounds with Scp1 inh; Recombinant SCP1, Sypro Orange thermal shift Tm; thermal shift relative to vanadate control, % at 40 µM; 1,500 tested, 25% active;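 active = substances whose mean melting-temperature shift, as a percentage of the reference inhibitor's shift, reaches about 5.3%, limit read from the data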
Of the large screens only hits and unclear results are named; the others gave an inactive call (follow-up assays come after a bar, where shown).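 Rule for the calls, unless noted: active = inhibition of at least 30% at 20 µM; inactive = the rest.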

Cc1nc(N2CCOCC2)c2c(C)c(C(=O)Nc3ccccc3Cl)sc2n1	Scp1 inh 51.2 | Scp1 confirm inactive | MG interference inactive
CC(=O)Nc1ccc(N/C(C)=C/C(=O)c2cccnc2)cc1	none
O=C(NCCc1c[nH]c2ccccc12)c1cc(Cl)c2c(c1)OCO2	Scp1 inh 52 | Scp1 confirm inactive | MG interference inactive
O=C(Nc1cccc([N+](=O)[O-])c1)c1ccncc1	none
CCOC(=O)c1c(-c2ccc(OC)c(OC)c2)csc1NC(=O)C1CCCO1 (centres undefined)	none
O=C(O)c1ccc(COc2ccccc2/C=C2/NC(=O)N(c3cccc(Cl)c3)C2=O)cc1	Scp1 inh 66.2 | Scp1 confirm 65.1 | MG interference inactive | Scp1 DSF inactive
O=C(CSc1nnc(Nc2ccccc2F)s1)NC(=O)CN1CCCC1=O	Scp1 inh 63.2 | Scp1 confirm 57.4 | MG interference inactive | Scp1 DSF inactive
COc1ccc(Br)cc1C(=O)Nc1cccc(-c2nnc(-c3ccco3)o2)c1	Scp1 inh 97.8 | Scp1 confirm 71.7 | MG interference inactive | Scp1 DSF inactive
O=C(Cc1cccc(C(F)(F)F)c1)OCN1C(=O)c2ccccc2C1=O	none
O=C(Cc1cccs1)N=Nc1c(O)[nH]c2ccccc12	none
O=C(CN1C(=O)N/C(=C\c2ccccc2OCc2ccc(C(=O)O)cc2)C1=O)Nc1ccc(F)cc1	Scp1 inh 70.3 | Scp1 confirm 65.4 | MG interference inactive | Scp1 DSF inactive
OCCOc1cccc(CN2CCC(CO)(CCOc3ccccc3)CC2)c1	none
COC(=O)CNC(=O)c1c(-c2c(Cl)cccc2Cl)noc1C	Scp1 inh 54.7 | Scp1 confirm inactive | MG interference inactive
COc1ccc(C(=O)NNC(=O)CN2CCC(n3nnc4cc(F)ccc43)CC2)cc1	none
O=C(N/N=C/c1ccc2c(c1)OCO2)/C(=C/c1ccc2c(c1)OCO2)NC(=O)c1ccccc1	none
O=C(CSCc1cccc(CSCC(=O)Nc2ccccc2)n1)Nc1ccccc1	none
NC(=O)C[n+]1cccc2ccccc21	Scp1 inh 98.5 | Scp1 confirm inactive | MG interference inactive
O=C(O)c1ccc(COc2ccccc2C=C2C(=O)c3ccccc3C2=O)cc1	Scp1 inh 68.5 | Scp1 confirm 69.1 | MG interference inactive | Scp1 DSF 8.2
O=C(COC(=O)c1ccc(S(=O)(=O)Nc2ccccc2)cc1)NC1CCCC1	none
COc1cc(/C=C/C(=O)O)ccc1OCc1ccc([N+](=O)[O-])cc1	none
COC(=O)C1=C(C)N(Cc2ccccc2)C(=NCCc2ccccn2)N[C@H]1c1cccc(F)c1	Scp1 inh 58.5 | Scp1 confirm inactive | MG interference inactive
COc1ccccc1NC(=O)CSc1sc2c(O)cc(=O)[nH]c2c1C#N	Scp1 inh 77 | Scp1 confirm 33 | MG interference inactive | Scp1 DSF 13
CCOC(=O)N1CCC(NC(=O)c2cn(-c3ccc(OC)cc3)c(=O)c3ccccc23)CC1	none
O=C(O)c1ccc(COc2ccccc2/C=C2\NC(=O)N(Cc3ccc(F)cc3)C2=O)cc1	Scp1 inh 63.0 | Scp1 confirm 66.3 | MG interference inactive | Scp1 DSF inactive
Cc1[nH]c2ccccc2c1/C=N/NC(=O)CNC(=O)c1ccc2c(c1)OCCO2	Scp1 inh 66 | Scp1 confirm inactive | MG interference inactive
COc1cccc(C(=O)NN2CC(O)=C(c3nc(C)cs3)C2=N)c1	none
Cc1cc(N2CCOCC2)ccc1/C=C1\NC(=O)N(CC(=O)Nc2ccc(F)cc2)C1=O	none
COc1ccc(NC(=S)Nc2ccccn2)c(OC)c1	none
